Experimental data from the EternaBench riboswitch data.

Test system: MS2 coat protein
Experiment: apparent Kd, MS2 coat protein; higher = weaker binding; RNA-MaP array; FMN 200 µM where present
Summary of the method: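 Each design was made on Illumina sequencing-chip clusters by stalled E. coli RNA polymerase and titrated with SNAP-549-labelled MS2 coat protein from 0.7 or 1.5 nM, doubling to 3 µM, in the absence and then the presence of constant ligand. The buffer was 100 mM Tris-HCl pH 7.5, 80 mM KCl, 4 mM MgCl2, BSA, DTT, yeast tRNA and Tween-20. The apparent Kd is the median of filtered per-cluster fits of binding curves, with green signal normalised to red-channel RNA signal and control-cluster median Fmax.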

[1] = designed as: OFF switch for flavin mononucleotide, no ligand
[2] = ligand present: flavin mononucleotide, designed as: OFF switch for flavin mononucleotide
[3] = designed as: ON switch for flavin mononucleotide, no ligand
[4] = ligand present: flavin mononucleotide, designed as: ON switch for flavin mononucleotide

Sequence | apparent Kd [1] [µM] | apparent Kd [2] [µM] | apparent Kd [3] [µM] | apparent Kd [4] [µM]
AUUUGACACGUAGGAUAUCGCUUAAAUUUAACACGAGAAGGACGAACAUGAGGAUCACCCAUGUAUCAUGGAGUAGAUAAUUUG | 0.115 | 0.329 |  | 
GUGAAACAUGAGGAUCACCCAUGUCAGGAUAUGAUACUAUGUACUUCGGUACAUAGUAUCAGAAGGGACAGUGA | 0.0779 | 0.101 |  | 
CUCCCAUGUGUAGGAUAUAGAAAACCGAAAUGGCUAGAAGGACACAUGAGGAUCACCCAUGUAACCUUAACUUAGUGUACCGGG | 0.0533 | 0.124 |  | 
AUUAUUGACGUAGGAUAUUCUUACAUGAGGAUCACCCAUGUUAUUUGGGAACUAGGAAUAUUUUAGAAGAAGGACGUUGUUAAA |  |  | 0.23 | 0.173
CGACCCUGAACGAAAUCAUGCAGUCAGGAUAUACAUGAGGAUCACCCAUGUGCGUACCAACUCGUGUAGAAGGGACUUUCAGGA | 0.0156 | 0.0323 |  | 
AAUUAUUAUUGAGGAUAUCGUAUUGAAACAAUAUGAGAAGGCGGGAUAAACAUGAGGAUCACCCAUGUGAGCCUGAUGCUUGUG | 0.0163 | 0.0156 |  | 
UCGCGGGUGCAGAAGGGAUAGGCCUAUUGUCGUGGAGUCUAAACUUAACAUGAGGAUCACCCAUGUCAGGAUAUGCCCACGCGA | 0.00917 | 0.0102 |  | 
UGUAUGGACAGAGGAUAUGCCGAUAGGAUCUACUAUCGAAGAAUCCUCACAUGAGGAUCACCCAUGUAGAAGGCUGUUCAUACU | 0.0082 | 0.0341 |  | 
UAAUAUUUAUGAUAUUAUUACAUUAGAAGGCUAGACAUGUGGAUACAUGAGGAUCACCCAUGUAUAGAGGAUAUAGACAUAUAG | 0.0258 | 0.0426 |  | 
UGUUGUAUUACAGGAUAUCUAGAAUUUUUAUUUAGAGAAGGGUAUUCACAUGAGGAUCACCCAUGUAUAUACGAGGAAGUUGUG |  |  | 0.0337 | 0.0338
CAGUACUGAGGAUAUACAUGAGGAUCACCCAUGUGUUCCUGCUAGGAUAUUAGCAAAAGUAGAAGGCAGAAGGGAAUGUGCCUA | 0.00693 | 0.00673 |  | 
AGCUAGUCAGGAUAUACAUGAGGAUCACCCAUGUAAACUUUUAGUUUAAUUUGAAUGUGUAGAAGGGACAUAAA | 0.0217 | 0.0241 |  | 
UGUCCAUAGCAGAAGGACAUGAAUAACCAUGAAAACAUGAGGAUCACCCAUGUAGGAUAUGCUAUGGACUAAGAGCGAAAGCUC | 0.015 | 0.175 |  | 
GGGUACAUCGGAGGAUAUCAUGUAAAUACAUGAGGAUCACCCAUGUCGAUGGAGACAUCGGAGAUUUAGAAGGCCGAUGUACCG |  |  | 0.158 | 0.201
AGUCAGAGCAGAGGAUAUAUACAUGAGGAUCACCCAUGUGACUGCCUAUGCUCGAAAGAGUAUGUAUAGAAGGCUGCUCUGACA | 0.611 | 0.276 |  | 
GGAUUGUGAGGAUAUUAGUUGUACGUCAAUAGACGUAUAAGUGAGAAGGCACAUGAGGAUCACCCAUGUUCCUG | 0.0227 | 0.0807 |  | 
AACAGCUCGUCAGGAUAUACGUCACUGCGUCAGCAGUGUGGUAAGAUCACAUGAGGAUCACCCAUGUAGAAGGGACGAGCUGAU | 0.0143 | 0.267 |  | 
UUAAUUAUACAAGGAUAUCUAUUGUAAUUUCGUCUUACAUGAGGAUCACCCAUGUUAAUAUUUUUAGAGAAGGUGUAUUUUCAG |  |  | 0.113 | 0.0637
GGAUCGCGUGUGAGGAUAUGCUCGACCUUGGUCGAGCAGAAGGCACAUGAGGAUCACCCAUGUGACCUCGGUCC | 0.0876 | 0.451 |  | 
AUGGACGCAGGAUAUACAUGAGGAUCACCCAUGUGAGGUAGGUAAGUAGGAAGUGAAGGUAGAAGGGCGAGAGA | 0.0672 | 0.0953 |  | 
CCGUGAAGGACAGGAUAUGGACAUGAGGAUCACCCAUGUACAUGGGAAUAUAUACUGAAUUUAUACUAGAAGGGUUACAUAAAU | 0.0218 | 0.0194 |  | 
UUGGACGUCGUAGGAUAUGUAGGAUAUCCCUACAUGAGGAUCACCCAUGUUGACAUGGAAGAAGGACAGAAGGACGAUGUCCAU |  |  | 0.105 | 0.0118
GGUGCACGCACAGGAUAUCCGGCGACGCUCGUCGGAGAAGGGUGACAUGAGGAUCACCCAUGUACGUGCAACUCAGUUUGAGAG |  |  | 0.0357 | 0.0281
GUCUGGUUAGGAUAUACAGUGUCCACGAGUUAGUUGCCCUAACAUGAGGAUCACCCAUGUAGAAGGAGCGAGAA | 0.0222 | 0.0226 |  | 
UUUAACAGAGGAUAUGCGAAUAAAUAAAACUUUUUUUUUUAACAUGAGGAUCACCCAUGUAGAAGGCUGAUUUU | 0.0457 | 0.0477 |  | 
GGGUACAUCGGAGGAUAUCAUGUAAAUACAUGAGGAUCACCCAUGUCGAUGGAGUCAUCGGAGAUUGAGAAGGCCGAUGUACCG |  |  | 0.014 | 0.00575
UUUUUCUCAGGAUAUACAUGAGGAUCACCCAUGUAUAUUAGUGAUAAUACAUGGGAAUGUAGAAGGGAGCUCAU | 0.164 | 0.123 |  | 
AAGAAGUCAGGAUAUGCUGCUCGUCACUUGCGUGAUGAGUAGCAGAAGGGACAUGAGGAUCACCCAUGUAAAGA | 0.0325 | 0.0674 |  | 

Sequence | apparent Kd [1] [µM] | apparent Kd [2] [µM] | apparent Kd [3] [µM] | apparent Kd [4] [µM]
AUGGACGUCGUAGGAUAUGUAGGAUUCUCGUACAUGAGGAUCACCCAUGUUGACGUCGAGGACGGACAGAAGGGCGGUGUCCAU |  |  | 0.0423 | 0.00801
UUACUCAUGUAAGGAUAUGCAGCCGAAACGGCUGCAGAAGGUACUAAAAUACAUGAGGAUCACCCAUGUCUUUUUAAUUUAGAU |  |  | 0.0755 | 0.0476
AGGAAGUGAGGAUAUGCAGCAGCUAGUGGACGCUAGCGCAUGUAGAAGGCACAUGAGGAUCACCCAUGUUUAAA | 0.0321 | 0.0362 |  | 
AGCUAGUCAGGAUAUACGAACAUGUCAAAAGACGUGAAGGGACAUGAGGAUCACCCAUGUAGAAGGGACUAGCA | 0.04 | 0.17 |  | 
AAAAAACAUGAGGAUCACCCAUGUCAAAAGACAUGAGGAUAUGUACAGACUUCGGUCUGUACAGAAGGCAUGAAAA |  |  | 0.489 | 0.0436
ACUAUACGAGGAUAUACUGUCGGGCCUCGGACAUAAAUACGACAUGAGGAUCACCCAUGUAGAAGGCGUUUACU | 0.0312 | 0.054 |  | 
AUAUCCUAGAUAGGAUAUACUGAGGUUGAAUGGGUAGAAGGAUCGAUAGGGAAGACUACAUGAGGAUCACCCAUGUUGUGUAUU |  |  | 0.0994 | 0.0902
ACAUGAGGAUCACCCAUGUGAACAUAGGAUAUUGGUGAUCAGGCAUGUUAUACAGGAUAUGUCUGCGAGAAGGGUGCACGUUGC |  |  | 0.524 | 0.412
CAUCAGGUACGAGGAUAUCCGCGAUCUCUUCGAGGAGAAGGCGUACAUGAGGAUCACCCAUGUGGGCGAGACAGACGAAGUCUG | 0.114 | 0.0595 |  | 
CUGUGACGGUGCGCAAGUGGACGGAGAAGGCAGACAUGAGGAUCACCCAUGUGAGCCUGCUAUUCUGAGGAUAUCCGUUCGUAC | 0.027 | 0.132 |  | 
UGCCGCAACAACGCGGCGUCACAUGAGGAUCACCCAUGUUCACAGGAUAUGCGAUAGCCAACGAAGCAGAAGGGUGAUUACUUA |  |  | 0.0537 | 0.219
AAGAAGUGAGGAUAUGUAUCAGUAUAGUUGCCUAUACUGAUGUAGAAGGCACAUGAGGAUCACCCAUGUCCUAA | 0.0208 | 0.025 |  | 
UCACGGGACUAAGGAUAUAUGAGUACCAUUUACAUAGAAGGUAGAAUGUUAGAUCAUAAACUAAACAUGAGGAUCACCCAUGUU | 0.0194 | 0.0186 |  | 
UCUACAUAAAUUCAUCAAUACAGAAAGGAUAUGAGAUACAUGAGGAUCACCCAUGUGCAUGGGAAUUAGAAGGUUCAAUUAACU | 0.0985 | 0.0672 |  | 
GCAGCACUGUAGAACAUGAGGAUCACCCAUGUCGAUUGUUAUGAGGAUAUGCAUCGUAUGAAGAUGCAGAAGGCAUUGUGCUGC |  |  | 0.00559 | 0.00516
AGCAUGUGAGGAUAUGUGACCCUCGUCCUAAGGACAAGGGAAUAGAAGGCACAUGAGGAUCACCCAUGUGAUGA | 0.0546 | 0.168 |  | 
UUACUAUUACAGAAGGCUAAAUAAUAUAUAAAUGGAGGAUAUGUAACAUGAGGAUCACCCAUGUUUCACCCACAUGAGGAUCAC | 0.00845 | 0.0238 |  | 
CUAUGAAGAAUAGGAUAUUCGAUCAUGAGGAUAGAAGAAGGGUUACAUGAGGAUCACCCAUGUAUGCACAUGAGGAUCCCUUAG | 0.167 | 0.195 |  | 
ACCUCACAUGAGGAUCACCCAUGUUAGGAUAUCUCGGUGCCCUGCAGGCAGUGGCACCAGAGAAGGAACGUGCA | 0.0192 | 0.0242 |  | 
UGCAGACGAGGAUAUGAUUAAUAAUACAUGAGGAUCACCCAUGUAAUACUGAUCUAUGGAUCAGAAGGCGUCUGCU | 0.0173 | 0.0146 |  | 
UCGAUUAUACAAGGAUAUCAAUUGUAAUUGAGACUUACAUGAGGAUCACCCAUGUUAAUAUUUUUUGAGAAGGUGUAUUUUCAG |  |  | 0.0473 | 0.0268
AUCAAUCACAUAGGAUAUAGAAUAUUAUAUUUUUACAUGAGGAUCACCCAUGUUUUAUUGGGAUUCUAGAAGGAUGAGUUAUUA |  |  | 0.13 | 0.118
AAUUAUUAUUGAGGAUAUCGUAUUGAAACAAUACGAGAAGGCGGAAUAAACAUGAGGAUCACCCAUGUGAGCCUGAUGCUUGUG | 0.017 | 0.0187 |  | 
CGAUAGGACAGAGGAUAUACACAUGAGGAUCACCCAUGUAAUUACAAUUCUUGUGGUUCUUCCAUGUAGAAGGCUGUCCUAUCG | 0.113 | 0.335 |  | 
GUUUCUAUAUGUUUUAUUUAACAGUCAGAAGGUGAUACUACGACAUGAGGAUCACCCAUGUAAUUCAAGGAUAUGAACUUAAUC |  |  | 1.06 | 0.517
AAUAACAGAGGAUAUACUGUUUUAUGUAUUUAUUAUUUUGAACAUGAGGAUCACCCAUGUAGAAGGCUGAUUGA | 0.0356 | 0.0316 |  | 
UGUCGGAGCAGAGGAUAUUACAUGAGGAUCACCCAUGUAUGAACCAAUAGCUGGAAUCAGCAAUGUAAGAAGGCUGCUCCGACA | 0.0175 | 0.167 |  | 
